# Screening data (PubChem)
# Sampled rows, rich in hits. Any-hit rate of the full collection: about 2%.
# FXN GAA850 act: FXN promoter activators, primary screen, cell-based, luciferase luminescence, HEK293 lucGAA850; HEK293 lucGAA850 FXN promoter luciferase reporter, 24 h; percent of 10 µM SAHA response; 0.56% of 360,000 active; AID 540364, 2011; activation, % at 6 µM;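 active = activation above the average of all compounds screened plus 3 SD, cutoff fixed separately per campaign, cut at about 7.5% in these data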;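 also: 0% = DMSO wells and 100% = 10 µM SAHA wells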
# APJ antagonist: antagonists of human apelin receptor APJ, primary screen, CHO-K1 cells, beta-arrestin complementation, luminescence. 0.32% of 330,000 active. AID 2521, 2010. inhibition, % at 20 µM;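 active = inhibition above about 40% at 20 µM, limit read from the data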;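 also: cells challenged with 10 nM apelin-13 agonist together with compound; plate controls were apelin-13 plus DMSO wells for no effect and DMSO wells lacking apelin-13 for full effect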
# CCR6 antagonist: CCR6 receptor antagonists, primary screen, cell-based, CHO-K1, luminescence, beta-arrestin, uHTS. 0.49% of 340,000 active. inhibition, % at 20 µM. AID 493098, 2011. CHO-K1 CCR6 PathHunter beta-arrestin, CCL20-stimulated;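 active = compounds whose inhibition of the agonist-driven luminescence signal at 20 µM reaches about 50%, limit read from the data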;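 also: cells stimulated with CCL20 at 14 nM final; plate controls were DMSO with CCL20 for no effect and DMSO without agonist for full effect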
# CXCR6 inh: CXCR6 receptor inhibitors, primary screen, cell-based, beta-arrestin, luminescence, CHO-K1 PathHunter, 1536-well; C-X-C chemokine receptor type 6 (Homo sapiens), O00574; 0.36% of 360,000 active; AID 602244, 2012; inhibition, % at 20 µM; in the data active = inhibition above about 34%, passing the limit was not always enough;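 also: antagonist mode with CXCL16 agonist at 10 nM final; 0% = 10 nM CXCL16 with DMSO and 100% = unstimulated wells without agonist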
# Target sequence (O00574 whole entry, looked up): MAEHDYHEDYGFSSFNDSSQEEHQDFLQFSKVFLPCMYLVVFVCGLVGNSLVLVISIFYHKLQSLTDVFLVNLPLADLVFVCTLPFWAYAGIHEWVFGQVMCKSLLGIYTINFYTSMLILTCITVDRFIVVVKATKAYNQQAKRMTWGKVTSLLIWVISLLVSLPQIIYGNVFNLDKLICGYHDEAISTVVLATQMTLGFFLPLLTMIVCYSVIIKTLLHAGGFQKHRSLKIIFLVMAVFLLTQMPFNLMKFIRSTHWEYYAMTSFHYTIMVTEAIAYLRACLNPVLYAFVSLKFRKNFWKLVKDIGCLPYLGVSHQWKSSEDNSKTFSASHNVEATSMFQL
# EBI2 block: EBI2 receptor antagonists, beta-arrestin recruitment, primary screen, cell-based, luminescence, 7a,25-OHC stimulation, uHTS; G-protein coupled receptor 183 (Homo sapiens), P32249; 7a,25-OHC stimulated; inhibition, % at 5 µM; 0.81% of 360,000 active; in the data active = inhibition above about 38%;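 also: enzyme fragment complementation signal reports receptor beta-arrestin coupling in cells; 0% = agonist plus DMSO wells and 100% = wells without agonist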
# Target sequence (P32249 whole entry, looked up, the tested form may be a part): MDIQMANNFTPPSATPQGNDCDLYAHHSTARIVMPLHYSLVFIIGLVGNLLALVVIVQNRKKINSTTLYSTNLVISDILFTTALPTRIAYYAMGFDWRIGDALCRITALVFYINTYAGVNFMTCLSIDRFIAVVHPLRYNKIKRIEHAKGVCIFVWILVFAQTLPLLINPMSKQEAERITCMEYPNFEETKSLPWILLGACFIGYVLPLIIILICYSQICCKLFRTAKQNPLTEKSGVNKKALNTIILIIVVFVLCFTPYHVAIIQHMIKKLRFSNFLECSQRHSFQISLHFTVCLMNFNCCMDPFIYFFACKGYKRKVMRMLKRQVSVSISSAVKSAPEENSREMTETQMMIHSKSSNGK
# APJ ag: agonists of human apelin receptor APJ, primary screen, CHO-K1 cells, PathHunter beta-arrestin, luminescence. 0% DMSO wells, 100% apelin. 0.11% of 330,000 active. activation, % at 20 µM. P35414;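 active = activation more than six SD over the plate average, tested at 20 µM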;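 also: 0% = DMSO alone and 100% = apelin-13 at 10 nM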
#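 Assay system – PathHunter CHO-K1 APJ (AGTRL-1) beta-arrestin reporter cells · Compound – one dose, 20 µM compound, 1% DMSO · Timing – compound 90 min 25 °C, reagent 1 h · Measured by – luminescence from split beta-galactosidase complementation, Galacton Star/Emerald II substrate · Measure – beta-arrestin recruitment to APJ as agonist activity, luminescent signal · Benchmarks – DMSO vs Apelin-13 10 nM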
# APJ antag conf: APJ antagonists blocking beta-arrestin recruitment, confirmation, cell-based, luminescence, single concentration, uHTS hits | AID 2766, 2010 | antagonist mode | shares compounds with APJ antagonist | 66% of 950 active | inhibition, % at 20 µM; in the data active = inhibition above about 50%
# * hit, by the source's call; · = not tested or not shown.
SMILES,FXN GAA850 act,APJ antagonist,CCR6 antagonist,CXCR6 inh,EBI2 block,APJ ag,APJ antag conf
CN1C2=NCCN2C(=O)c2cc(Cl)ccc21,0.8,-3.6,-1.0,-4.1,-11.4,-0.4,·
CCOC(=O)C1CCN(C(=O)COC(=O)COc2ccc(Cl)cc2)CC1,1.8,-3.1,11.1,-2.3,1.4,0.2,·
CN(C)c1ccc2nc3ccc(=O)cc-3sc2c1,-2.0,·,·,-1.0,-3.5,·,·
CC(C)C[C@H]1CN(CCCC[C@H]2CNC(=O)C(=O)N2CCc2ccccc2)C(=O)C(=O)N1CCC1CCCCC1,·,·,·,-2.8,-9.6,·,·
CCOC(=O)c1c(C)nc2sc(C(=O)Nc3ccc(C(C)=O)cc3)c(N)c2c1-c1ccc(OC)cc1,-2.2,51.1*,4.4,-0.2,7.2,-9.6,17.4
O=C1N/C(=C\c2ccccc2)C(O)=C1C=NCc1ccccc1,2.7,45.4*,13.0,-2.0,-1.4,0.3,10.1
O=C(OCC(=O)c1ccc(Cl)cc1Cl)c1ccccn1,2.3,61.8*,47.6,26.1,10.4,-10.2,88.7*
O=C1c2cccc3c(Nc4ccccc4Cl)c([N+](=O)[O-])cc(c23)C(=O)N1CCO,1.7,53.4*,65.0*,40.2*,12.6,-7.2,84.2*
O=C(NNC(=S)Nc1ccccc1)c1ccncc1,-1.1,-5.1,6.3,-3.2,-2.9,-3.8,·
Oc1[nH]c2c(Cl)cc(Cl)cc2c1N=NC(=S)NCC1CCCO1 (centres undefined),-0.8,40.2*,58.0*,36.5,29.1,-1.3,64.5*
CN(C)c1ccc2nc3ccc(=[N+](C)C)cc-3sc2c1,1.6,45.3*,35.7,18.5,10.9,-6.4,32.5
CC1=NN(c2ccc(C(=O)O)cc2)C(=O)/C1=C/c1ccc(-c2ccccc2F)o1,-0.4,17.3,·,6.8,40.9,7.7,·
Cc1cc2c(cc1C)-n1nnnc1C(N(Cc1ccccc1)Cc1ccccc1)C(=O)N2 (centres undefined),·,·,·,·,1.4,·,·
O=C(CCC(=O)OCC(=O)c1ccc(Cl)cc1Cl)Nc1cccc2cccnc12,-0.3,64.3*,62.4*,12.0,8.9,-11.6,92.4*
COc1ccc(C(=O)NC(=S)Nc2nc(-c3ccc(OC)c(Br)c3)cs2)cc1Br,-1.6,42.9*,27.2,14.8,-12.1,-1.2,29.8
Cc1cccc(C)c1NC(=O)C(c1ccc(-c2ccccc2)cc1)n1c(=O)c(-c2cc3ccccc3[nH]2)nc2ccccc21 (centres undefined),·,·,·,·,-2.3,·,·
COc1cc(NS(=O)(=O)c2ccc(NC(=S)NC(=O)C3CCCC3)cc2)nc(OC)n1,0.3,50.3*,-3.2,5.2,-3.3,-1.9,87.3*
CC1=NN(c2ccc(C)cc2)C(=O)/C1=C/c1ccc(-c2cc([N+](=O)[O-])ccc2O)o1,2.5,46.7*,72.5*,41.5*,6.8,-4.9,92.5*
O=C(NCc1ccccc1)c1cc(C2CCCCN2C(=O)c2ccc3c(c2)CCO3)on1 (centres undefined),-1.1,·,·,-6.5,-1.9,·,·
O=C1NCCN1c1ncc([N+](=O)[O-])s1,-2.3,-11.9,-4.2,-3.0,-6.2,3.9,·
O=C(CCC(=O)OCC(=O)c1cccc([N+](=O)[O-])c1)NC1CCCCC1,0.5,42.5*,58.2*,23.7,4.6,-15.3,99.4*
O=C(NC1CCCC1)C(C1CC1)n1c(-c2ccccn2)nc2ccccc21 (centres undefined),·,·,·,·,-0.2,·,·
CC1(C(=O)Nc2cccc3cccnc23)CCN1Cc1ccc(-c2ccccc2)o1 (centres undefined),-0.6,·,·,0.8,1.1,·,·
Cc1ccc(C(C#N)c2ccc3c(C(F)(F)F)cc(C(F)(F)F)nc3n2)cc1 (centres undefined),0.7,49.1*,53.6*,35.1,-8.8,-5.8,79.7*
Cc1nn(-c2cc(N3CCCCC3)ccc2[N+](=O)[O-])c(=O)c2ccccc12,1.1,24.3,28.0,17.3,12.0,-5.2,·
SMILES,FXN GAA850 act,APJ antagonist,CCR6 antagonist,CXCR6 inh,EBI2 block,APJ ag,APJ antag conf
O=[N+]([O-])c1cnc(Sc2ccncn2)s1,2.9,54.7*,80.5*,75.0*,25.6,13.9,67.3*
N#CC(c1ccccc1)c1ccc2c(C(F)(F)F)cc(C(F)(F)F)nc2n1 (centres undefined),-3.6,41.7*,53.1*,22.8,-19.8,-5.3,87.8*
CC(C)NC(=O)c1sc2nc(-c3cccs3)cc(-c3cccs3)c2c1N,·,42.4*,28.8,·,·,-17.4,30.8
C=CCc1cccc(/C=N/NC(=O)CCCNc2ccc(C)cc2)c1O,1.2,·,-17.4,-9.7,-8.4,·,·
NS(=O)(=O)c1ccc(N=Nc2c(=O)[nH]n3c(=O)c4c([nH]c23)CCCC4)cc1,0.4,45.3*,35.4,24.7,7.7,-8.6,58.0*
O=C(CNc1cccc(Cl)c1)c1ccc(Cl)cc1,-2.8,72.7*,46.9,40.8*,24.9,-15.8,90.9*
O=C(NC1CCCC1)C1c2ccccc2OCC(=O)N1CCc1ccccc1 (centres undefined),·,·,·,4.2,-13.3,·,·
COCCCNc1nc2c(-c3cccc(C)c3)nnn2c2ccccc12,-1.4,16.4,4.5,-5.0,6.3,-4.1,·
COc1cccc(NC(=O)CN(C)C(=O)c2ccc(NC(=O)CC3SC(N4CCCC4)=NC3=O)cc2)c1 (centres undefined),-0.6,·,-2.9,-2.1,2.5,·,·
O=C1C2C3C=CC(C3)C2C(=O)N1/N=C/c1cc(Br)cc([N+](=O)[O-])c1O (centres undefined),0.4,42.0*,54.3*,36.8,10.6,-5.2,52.3*
COc1ccccc1NCC(=O)c1ccc(Cl)cc1,2.2,72.2*,71.0*,37.9,-2.7,-15.8,110.4*
Cc1ccc(C(=O)CNc2cccc(Cl)c2)cc1,2.7,65.9*,47.1,19.5,14.5,-9.4,77.1*
Cc1ccc(N=Nc2ccc(O)c3ncccc23)cc1C,2.1,52.6*,55.2*,40.3*,14.2,-12.9,67.6*
O=C1NN(c2cccc(Br)c2)C(=O)/C1=C/c1ccc(-c2cc([N+](=O)[O-])ccc2O)o1,-1.2,61.4*,85.6*,62.3*,12.4,-8.5,98.2*
Cc1cccn2c(=O)c(/C=C(\C#N)C(=O)NCc3ccccc3)c(N3CCC(C(N)=O)CC3)nc12,0.5,40.7*,2.6,9.1,-6.0,0.3,36.8
O=C(c1ccc(Br)o1)N1CCN(C/C=C/c2ccccc2)CC1,-2.5,-4.7,11.8,4.9,15.2,4.8,·
COc1cc(OC)cc(C(=O)N2CCN(c3ccccc3F)CC2)c1,-1.3,11.3,-0.1,-0.1,0.5,-0.9,·
COc1ccc(C(=O)CNc2cccc(F)c2)cc1,4.6,45.0*,59.7*,34.7,-0.5,-10.9,94.6*
